Measurements from different studies.
Target: Dual specificity mitogen-activated protein kinase kinase 1 (MAP2K1, Homo sapiens, UniProt Q02750)

CN([C@@H]1CCc2c(CC(=O)O)c3cc(S(C)(=O)=O)ccc3n2C1)S(=O)(=O)c1ccc(F)cc1 — remaining binding (cell-free assay, competition with immobilised ligand; 1 µM): 98%
O=C(CSc1nc2nccnc2c(=O)n1CCc1ccccc1)Nc1nccs1 — inhibition (enzyme activity, inhibitor; 10 µM): -2%
Cn1cnc(Br)c1C1=CN(c2ncnc3[nH]cnc23)CCS1 — inhibition (enzyme activity, inhibitor, radiometric; 50 nM): 17.1%
Cc1ccc(NC(=O)c2ccc(C)c(C(F)(F)F)c2)cc1C#Cc1nn(C2CCC(O)CC2)c2ncnc(N)c12 (stereo not drawn) — remaining signal (cell-free assay; 10 µM): 34%
CCCS(=O)(=O)Nc1ccc(F)c(C(=O)c2c[nH]c3ncc(-c4ccc(Cl)cc4)cc23)c1F — inhibition (enzyme activity, inhibitor; 1 µM): < 10%
CS(=O)(=O)N1CCCC(NC(=O)[C@H](CCC2CCCCC2)NC(=O)c2ccc(CNC(=O)c3cnc4ccccn34)cc2)C1 (stereo partly drawn) — remaining binding (cell-free assay, competition with immobilised ligand; 0.1 µM): 100%
CNC(=O)c1cc(Oc2ccc(NC(=O)Nc3ccc(Cl)c(C(F)(F)F)c3)cc2)ccn1 — inhibition (enzyme activity, inhibitor; 0.3 µM): 0%
Nc1nc(Nc2ccc(S(N)(=O)=O)cc2)nn1C(=O)c1c(F)cccc1F — remaining signal (cell-free assay; 0.5 µM): 93.9%
CN(C)C1CCN(CC#Cc2nn(C3CCCC3)c3nc(NCc4ccccc4)ncc23)C1 (stereo not drawn) — inhibition (enzyme activity, inhibitor, FRET; 10 µM): 13%
Cc1cc(NC(=O)c2cccc3cc(-c4cccc5[nH]nc(N)c45)ccc23)ccc1F — activity vs control (enzyme activity, inhibitor; 0.1 µM): 102%
CC(C)(O)[C@H]1CC[C@H](Nc2ccc3ncc(-c4cccc(C(F)(F)F)c4)n3n2)CC1 — remaining activity (enzyme activity, inhibitor; 1 µM): 79.5%
CCN(CC)CCNC(=O)c1c(C)[nH]c(/C=C2\C(=O)Nc3ccc(F)cc32)c1C — remaining activity (enzyme activity, inhibitor; 1 µM): 44%
Cc1ccc(Nc2nccc(N(C)c3ccc4c(C)n(C)nc4c3)n2)cc1S(N)(=O)=O — inhibition (enzyme activity, inhibitor; 10 µM): 1%
FC(F)(F)Oc1cccc(-c2cnc3ccc(-c4ccncc4)nn23)c1 — activity vs control (enzyme activity, inhibitor, radiometric; 1 µM): 79%
Nc1ncnc2occ(-c3ccc(NC(=O)Nc4cc(C(F)(F)F)ccc4F)cc3)c12 — remaining signal (cell-free assay, inhibitor; 20 µM): 9.3%
O=C(Nc1cnn(-c2csc(C(=O)NC3COC3)c2)c1)Nc1c(F)cccc1Cl — remaining activity (enzyme activity, inhibitor; 5 µM): 107%
CC(C)c1ccc(NC(=O)c2cccs2)c(-c2nc3ccccc3[nH]c2=O)c1 — activity vs control (enzyme activity, inhibitor; 1 µM): 112%
CNC(=O)Nc1ccc2c(c1)CC[C@@]21OC(=O)N(CC(=O)N(Cc2ccc(F)cc2)[C@@H](C)C(F)(F)F)C1=O — remaining binding (cell-free assay, competition with immobilised ligand; 1 µM): 85%
Oc1cccc(-c2nc(N3CCOCC3)c3oc4ncccc4c3n2)c1 — remaining activity (enzyme activity, inhibitor; 10 µM): 105%
CNCc1ccc(-c2cc(-c3nc(-c4ccc(S(=O)(=O)C(C)C)cc4)cnc3N)on2)cc1 — inhibition (enzyme activity, inhibitor; 2 µM): 6%
C[C@@H]1CN(c2cc(-c3nn(C)c4ccc(OC5(C)CC5)cc34)ncn2)C[C@H](C)O1 — remaining binding (cell-free assay, competition with immobilised ligand; 1 µM): 74%
Nc1nc(NC2CCCCC2)sc1C(=O)c1ccccc1 — remaining activity (enzyme activity, inhibitor; 10 µM): 68%
O=C1NC(=O)c2cc(Nc3ccc(F)cc3)c(Nc3ccc(F)cc3)cc21 — remaining signal (cell-free assay; 0.5 µM): 103%
CNCc1ccccc1-c1csc([C@H](C)Nc2nc(C)nc3cc(OC)c(OC)cc23)c1 — remaining binding (cell-free assay, competition with immobilised ligand; 1 µM): 100%
Nc1nc(Nc2ccccc2)sc1C(=O)c1c(F)cccc1F — remaining activity (enzyme activity, inhibitor; 10 µM): 96%
O=C(NCc1ncc(C(F)(F)F)cc1Cl)c1ccc2c(c1)C1(CCS(=O)(=O)CC1)[C@H](C1CC1)N2S(=O)(=O)c1ccc(F)cc1 — remaining binding (cell-free assay, competition with immobilised ligand; 1 µM): 98%
Cc1[nH]c(/C=C2\C(=O)Nc3ccc(F)cc32)c(C)c1C(=O)N[C@H]1CCN(C(=O)N(C)C)C1 — remaining activity (enzyme activity, inhibitor; 1 µM): 59%
CC(C)(C)c1nc(-c2cccc(NS(=O)(=O)c3c(F)cccc3F)c2F)c(-c2ccnc(N)n2)s1 — remaining activity (enzyme activity, inhibitor, radiometric; 1 µM): 94%
COc1cc(Nc2cnc(C#N)c(O[C@H](C)CN(C)C)n2)ncc1-c1cnn(C)c1 — remaining activity (enzyme activity, inhibitor, radiometric; 1 µM): 80%
COc1cc2ncnc(Nc3ccc(Oc4ccccc4)cc3C)c2cc1OC — inhibition (enzyme activity, inhibitor; 1 µM): 11%
CCN(CC)CCNC(=O)c1c(C)[nH]c(/C=C2\C(=O)Nc3ccc(F)cc32)c1C — inhibition (enzyme activity, inhibitor; 0.3 µM): 36%
O=C1Nc2ccc(Cl)cc2C1=Cc1cc(Cl)c(O)c(Cl)c1 — remaining signal (cell-free assay; 0.5 µM): 96.8%
O=C(Nc1ccc(Oc2ccc(F)cc2)cc1)N1CCc2ncccc2[C@H]1c1ccc(F)cc1 — remaining binding (cell-free assay, competition with immobilised ligand; 1 µM): 98%
Cc1ccc(C(=O)NCc2ccsc2)cc1C#Cc1cn(C(C)C)c2ncnc(N)c12 — activity vs control (enzyme activity, inhibitor; 1 µM): 93%
CN(C(=O)c1ccccc1)c1cc(N(C)c2ccc3c(c2)CCc2ccc(C(=O)NCCN4CCOCC4)cc2C3=O)ccc1F — remaining binding (cell-free assay, competition with immobilised ligand; 1 µM): 100%
CCN(CC)Cc1cc(Nc2ccnc3cc(Cl)ccc23)ccc1O — remaining binding (cell-free assay, competition with immobilised ligand; 10 µM): 96%
